SMILES strings stand for the structures.

For orientation: logP means a log measure of how a compound divides between an organic and an aqueous phase. Broadly, the inhibition is the share of the control response that was lost under treatment.

Data set [1] can be described thus: Partition coefficient (logP). In kind it is physicochemical. As to conditions: octanol/water. In a few lines:
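Partitioning measured between n-octanol and water.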

Data set [2] is described as follows: Ability to inhibit the Mitochondrial cytochrome c Oxidase in isolated mitochondrial suspensions from R3230AC rat mammary adenocarcinomas. Also noted: concentration or dose not given beside the values. The following applies: concentration not given here. In outline:
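Mitochondria isolated from subcutaneously transplanted R3230AC tumors in female Fischer 344 rats and stored at -70 °C. They were diluted in sucrose/KCl buffer (pH 7.4) to give a 0.45-0.60/min absorbance change of cytochrome c at 550 nm. Dye (10 μM) was added for 5 min in the dark at room temperature, then mitochondria were pelleted and resuspended. Samples were matched by absorbance (~1.5 OD) and irradiated with 375–800 nm light. The initial inhibition rate was taken over the first 5 min of exposure.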

With `CC(C)(C)C1=CC(=C/C=C/c2cc(C(C)(C)C)[te+]c(C(C)(C)C)c2)C=C(C(C)(C)C)[Te]1`, the logP in data set [1] turned out to be 2.02.
In data set [2], `CC(C)(C)C1=CC(=C/C=C/c2cc(C(C)(C)C)[se+]c(C(C)(C)C)c2)C=C(C(C)(C)C)[Se]1` had an inhibition of 4.2%. The compound further registered a log partition coefficient (logP) in data set [1] of 1.92.
In the same order, the values of `CC(C)(C)C1=CC(=C/C=C/c2cc(C(C)(C)C)[s+]c(C(C)(C)C)c2)C=C(C(C)(C)C)S1` are 0.045% and 1.97.
As to `CC(C)(C)C1=CC(=C/C=C/c2cc(C(C)(C)C)[o+]c(C(C)(C)C)c2)C=C(C(C)(C)C)O1`, in data set [2], the inhibition amounted to 0%. This compound also showed a log partition coefficient (logP) in data set [1] of 2.51.
In the same order, the values of `CC(C)(C)C1=CC(=C/C=C/c2cc(C(C)(C)C)[se+]c(C(C)(C)C)c2)C=C(C(C)(C)C)S1` are 4.05% and 2.39.
As for `CC(C)(C)C1=CC(=C/C=C/c2cc(C(C)(C)C)[se+]c(C(C)(C)C)c2)C=C(C(C)(C)C)O1`, the inhibition in data set [2] came out at 2.55%.
As to `CC(C)(C)C1=CC(=C/C=C/c2cc(C(C)(C)C)[te+]c(C(C)(C)C)c2)C=C(C(C)(C)C)O1`, in data set [2], the inhibition worked out at 10.9%. Moreover, in data set [1], the logP came to 2.41.
As to `CC(C)(C)C1=CC(=C/C=C/c2cc(C(C)(C)C)[te+]c(C(C)(C)C)c2)C=C(C(C)(C)C)[Se]1`, in data set [2], the inhibition was found to be 3%. Besides, the lipophilicity (logP) in data set [1] turned out to be 2.41.
`CC(C)(C)C1=CC(=C/C=C/c2cc(C(C)(C)C)[s+]c(C(C)(C)C)c2)C=C(C(C)(C)C)O1`: the inhibition in data set [2] was found to be 0.03%.

For the origin of these results see ChEMBL document CHEMBL1124734, “Chalcogenapyrylium dyes as photochemotherapeutic agents. 2. Tumor uptake, mitochondrial targeting, and singlet-oxygen-induced inhibition of cytochrome c oxidase” (J Med Chem, 1990).
